In ChEMBL document CHEMBL5329188, “Design, synthesis, and biological evaluation of 3,3'-diindolylmethane N-linked glycoconjugate as a leishmanial topoisomerase IB inhibitor with reduced cytotoxicity” (RSC Med Chem, 2023):
The source made the active and inactive calls. The calls are words filed in the database; no cut-off is given here.

How the values were obtained:
Leishmania donovani [1] = assay: Antileishmanial activity against Leishmania donovani MHOM/IN/80/Dd8 promastigotes assessed as reduction in promastigotes viability incubated for 24 hrs by resazurin-based alamar blue dye assay; assay type: functional, organism-based; conditions: MHOM/IN/80/Dd8, 24 h
Summary of the method: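 L. donovani DD8 promastigotes, exponential phase, in M199 with 10% heat-inactivated FBS at 24 ± 1 °C, 5×10^6 cells per well. Exposed 24 h to 100, 50, 25, 12.5 and 6.25 μM (1 mM DMSO stocks). Viability read with resazurin (Alamar Blue, 20 μg ml^-1 final), excitation 550 nm and emission 590 nm. Amphotericin B standard. IC50 from curve fit; mean ± SD of three independent experiments.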

Leishmania donovani [2] = assay: Inhibition of recombinant Leishmania donovani DNA topoisomerase IB mediated relaxation activity expressed in Escherichia coli BL21 (DE3) cells using supercoiled pHOT1 DNA as substrate at 500 uM incubated for 25 mins by EtBr staining based agarose gel electrophoresis analysis relative to control
Summary of the method: (§1)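 His-tagged LdTopILS expressed from pET16b plasmids in E. coli BL21(DE3) (0.5 mM IPTG, 22 °C, 12 h) and Ni-NTA purified. Enzyme mixed with supercoiled pHOT1 at 3:1 molar ratio in 25 mM Tris-Cl pH 7.5, 5% glycerol, 50 mM KCl, 0.5 mM DTT, 10 mM MgCl2, 30 μg ml^-1 BSA for 25 min at 37 °C. Controls: CPT 60 μM and DMSO 4% v/v. Products run on 1% agarose, EtBr stained, relaxed vs supercoiled quantified.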

Leishmania donovani [3] = assay: Inhibition of recombinant Leishmania donovani DNA topoisomerase IB mediated relaxation activity expressed in Escherichia coli BL21 (DE3) cells using supercoiled pHOT1 DNA as substrate at 400 uM incubated for 25 mins by EtBr staining based agarose gel electrophoresis analysis relative to control; summary of the method: as §1
Leishmania donovani [4] = assay: Inhibition of recombinant Leishmania donovani DNA topoisomerase IB mediated relaxation activity expressed in Escherichia coli BL21 (DE3) cells using supercoiled pHOT1 DNA as substrate at 500 uM incubated for 25 mins by EtBr staining based agarose gel electrophoresis analysis; summary of the method: as §1
J774.A1 [5] = assay: Cytotoxicity against mouse J774.A1 cells assessed as reduction in viability at 50 uM incubated for 20 hrs by MTT assay; assay type: toxicity, cell-based; conditions: j774.a1, 20 h
Summary of the method: (§2)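 J774A.1 murine macrophages in DMEM, 2×10^4 cells per well, adhered overnight. Treated in triplicate at 100, 50, 30, 20 and 10 μM with 0.1% final DMSO (DMSO negative control, amphotericin B positive control) for 20 h. MTT (2.5 mg ml^-1 in PBS) added for 4 h at 37 °C, formazan dissolved in DMSO, OD 570 nm. CC50 from curve fit; mean ± SD of three independent experiments.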

J774.A1 [6] = assay: Cytotoxicity against mouse J774.A1 cells assessed as reduction in viability at 30 uM incubated for 20 hrs by MTT assay; assay type: toxicity, cell-based; conditions: j774.a1, 20 h; summary of the method: as §2
J774.A1 [7] = assay: Cytotoxicity against mouse J774.A1 cells assessed as reduction in viability at 20 uM incubated for 20 hrs by MTT assay; assay type: toxicity, cell-based; conditions: j774.a1, 20 h; summary of the method: as §2
J774.A1 [8] = assay: Cytotoxicity against mouse J774.A1 cells assessed as reduction in viability at 10 uM incubated for 20 hrs by MTT assay; assay type: toxicity, cell-based; conditions: j774.a1, 20 h; summary of the method: as §2
[9] = Cytotoxicity against mouse J774.A1 cells assessed as reduction in viability incubated for 20 hrs by MTT assay; assay type: toxicity, cell-based; summary of the method: as §2
Leishmania donovani [10] = assay: Inhibition of recombinant Leishmania donovani DNA topoisomerase IB mediated relaxation activity expressed in Escherichia coli BL21 (DE3) cells using supercoiled pHOT1 DNA as substrate at 60 uM incubated for 25 mins by EtBr staining based agarose gel electrophoresis analysis
Summary of the method: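 LdTopILS was co-expressed from pET16bLdTOP1L and pET16bLdTOP1S in E. coli BL21(DE3), induced with 0.5 mM IPTG at OD600 0.6 for 12 h at 22 °C, and Ni-NTA purified. Enzyme and supercoiled pHOT1 (3:1 molar) ran 25 min at 37 °C in 25 mM Tris-Cl pH 7.5, 5% glycerol, 50 mM KCl, 0.5 mM DTT, 10 mM MgCl2, 30 µg/ml BSA. DMSO 4% v/v was the solvent control. Relaxed versus supercoiled bands were quantified on 1% agarose with EtBr.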

Compound: Clc1ccc(C(c2c[nH]c3ccccc23)c2c[nH]c3ccccc23)cc1
- IC50 (Leishmania donovani [1]): 57.1 µM

Compound: Clc1ccc2c(C(c3ccc(Br)cc3)c3c[nH]c4cc(Cl)ccc34)c[nH]c2c1
- IC50 (Leishmania donovani [1]): 74.3 µM

Compound: CSc1ccc(C(c2c[nH]c3ccc(Br)cc23)c2c[nH]c3ccc(Br)cc23)cc1
- IC50 (Leishmania donovani [1]): > 100 µM

Compound: O=[N+]([O-])c1ccc(C(c2c[nH]c3ccc(Br)cc23)c2c[nH]c3ccc(Br)cc23)cc1
- IC50 (Leishmania donovani [1]): 48.5 µM

Compound: CC(=O)OC[C@H]1O[C@@H](n2ccc3cc(Br)ccc32)[C@H](OC(C)=O)[C@@H](OC(C)=O)[C@@H]1OC(C)=O
- inhibition (Leishmania donovani [2]): > 90%

Compound: CC(=O)OC[C@H]1O[C@@H](n2cc(C(c3ccc(F)cc3)c3cn([C@@H]4O[C@H](COC(C)=O)[C@@H](OC(C)=O)[C@H](OC(C)=O)[C@H]4OC(C)=O)c4ccc(Br)cc34)c3cc(Br)ccc32)[C@H](OC(C)=O)[C@@H](OC(C)=O)[C@@H]1OC(C)=O
- IC50 (Leishmania donovani [1]): 29.1 µM
- inhibition (Leishmania donovani [2]): 100%
- inhibition (Leishmania donovani [3]): 100%

Compound: Clc1ccc(C(c2c[nH]c3ccc(Br)cc23)c2c[nH]c3ccc(Br)cc23)cc1
- IC50 (Leishmania donovani [1]): 41.8 µM
- inhibition (Leishmania donovani [4]): inactive

Compound: Brc1ccc(C(c2c[nH]c3ccccc23)c2c[nH]c3ccccc23)cc1
- IC50 (Leishmania donovani [1]): 47 µM
- inhibition (Leishmania donovani [4]): inactive

Compound: Cc1ccc(C(c2c[nH]c3ccccc23)c2c[nH]c3ccccc23)cc1
- IC50 (Leishmania donovani [1]): 54.3 µM

Compound: COc1ccc(C(c2c[nH]c3ccccc23)c2c[nH]c3ccccc23)cc1
- IC50 (Leishmania donovani [1]): 54.9 µM

Compound: O=[N+]([O-])c1ccc(C(c2c[nH]c3ccccc23)c2c[nH]c3ccccc23)cc1
- IC50 (Leishmania donovani [1]): > 100 µM

Compound: COc1ccc(C(c2c[nH]c3ccc(Br)cc23)c2c[nH]c3ccc(Br)cc23)cc1
- IC50 (Leishmania donovani [1]): > 100 µM

Compound: Fc1ccc(C(c2c[nH]c3ccc(Br)cc23)c2c[nH]c3ccc(Br)cc23)cc1
- IC50 (Leishmania donovani [1]): 34.8 µM
- Activity (J774.A1 [5]): 21.73%
- Activity (J774.A1 [6]): 30.34%
- Activity (J774.A1 [7]): 34.28%
- Activity (J774.A1 [8]): 39.59%
- CC50 at 20 h [9]: 4.45 µM
- inhibition (Leishmania donovani [4]): inactive

Compound: OC[C@H]1O[C@@H](n2cc(C(c3ccc(F)cc3)c3cn([C@@H]4O[C@H](CO)[C@@H](O)[C@@H](O)[C@H]4O)c4ccc(Br)cc34)c3cc(Br)ccc32)[C@H](O)[C@H](O)[C@@H]1O (some centres undefined)
- IC50 (Leishmania donovani [1]): 27.9 µM
- Activity (J774.A1 [5]): 69.77%
- Activity (J774.A1 [6]): 70.11%
- Activity (J774.A1 [7]): 81.05%
- Activity (J774.A1 [8]): 96.25%
- CC50 at 20 h [9]: 89.2 µM
- inhibition (Leishmania donovani [2]): 100%
- inhibition (Leishmania donovani [3]): 100%

Compound: Clc1ccc(C(c2c[nH]c3cc(Cl)ccc23)c2c[nH]c3cc(Cl)ccc23)cc1
- IC50 (Leishmania donovani [1]): 53.2 µM

Compound: C[C@@H]1[C@H](O)[C@@H](C)/C=C/C=C/C=C/C=C/C=C/C=C/C=C/[C@H](O[C@@H]2O[C@H](C)[C@@H](O)[C@H](N)[C@@H]2O)C[C@@H]2O[C@](O)(C[C@@H](O)C[C@@H](O)[C@H](O)CC[C@@H](O)C[C@@H](O)CC(=O)O[C@H]1C)C[C@H](O)[C@H]2C(=O)O [AMPHOTERICIN B]
- IC50 (Leishmania donovani [1]): 0.4 µM

Compound: Fc1ccc2[nH]cc(C(c3ccc(Cl)cc3)c3c[nH]c4ccc(F)cc34)c2c1
- IC50 (Leishmania donovani [1]): 31.4 µM
- Activity (J774.A1 [5]): 26.14%
- Activity (J774.A1 [6]): 32.04%
- Activity (J774.A1 [7]): 33.53%
- Activity (J774.A1 [8]): 40.15%
- CC50 at 20 h [9]: 4.51 µM
- inhibition (Leishmania donovani [4]): inactive

Compound: Fc1ccc(C(c2c[nH]c3cc(Cl)ccc23)c2c[nH]c3cc(Cl)ccc23)cc1
- IC50 (Leishmania donovani [1]): > 100 µM

Compound: Fc1ccc(C(c2c[nH]c3ccccc23)c2c[nH]c3ccccc23)cc1
- IC50 (Leishmania donovani [1]): 36.2 µM
- Activity (J774.A1 [5]): 15.89%
- Activity (J774.A1 [6]): 19.81%
- Activity (J774.A1 [7]): 20.05%
- Activity (J774.A1 [8]): 26.23%
- CC50 at 20 h [9]: 5.71 µM
- inhibition (Leishmania donovani [4]): inactive

Compound: O=[N+]([O-])c1ccc(C(c2c[nH]c3cc(Cl)ccc23)c2c[nH]c3cc(Cl)ccc23)cc1
- IC50 (Leishmania donovani [1]): 48.4 µM

Compound: Brc1ccc(C(c2c[nH]c3ccc(Br)cc23)c2c[nH]c3ccc(Br)cc23)cc1
- IC50 (Leishmania donovani [1]): > 100 µM

Compound: CC[C@@]1(O)C(=O)OCc2c1cc1n(c2=O)Cc2cc3ccccc3nc2-1
- inhibition (Leishmania donovani [10]): Active

Compound: OC[C@H]1O[C@@H](n2ccc3cc(Br)ccc32)[C@H](O)[C@@H](O)[C@@H]1O
- inhibition (Leishmania donovani [2]): > 90%

Compound: Cc1ccc(C(c2c[nH]c3ccc(Br)cc23)c2c[nH]c3ccc(Br)cc23)cc1
- IC50 (Leishmania donovani [1]): 59.2 µM

Compound: CSc1ccc(C(c2c[nH]c3ccccc23)c2c[nH]c3ccccc23)cc1
- IC50 (Leishmania donovani [1]): > 100 µM
